The values below come from ChEMBL document CHEMBL3098025, “Optimization of potency and pharmacokinetics of tricyclic indole derived inhibitors of HCV NS5B polymerase. Identification of ester prodrugs with improved oral pharmacokinetics” (Bioorg Med Chem, 2014).

What is called EC90 is the point of the concentration-response curve where the effect stands at 90%. Usually IC50 stands for the midpoint of a concentration-inhibition curve.

For data set [1], the system named is Liver microsome. In words: Metabolic stability in human liver microsomes assessed as oxidation. It is filed as ADME. On the technique in general: Microsomes from liver hold many membrane-bound enzymes, among them those of drug oxidation.
The subject of data set [2] is Liver microsome. The data set can be described thus: Metabolic stability in human liver microsomes assessed as glutathione adduct formation. The class given is ADME.
A further data set relates to Hepatitis C virus. The data set can be described thus: Antiviral activity against HCV1b assessed as inhibition of viral replication. The settings on record: genotype 1b. It is filed as functional, organism-based, Hepacivirus hominis. In a few lines:
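In the cell-based HCV replicon assay, viral RNA levels were measured. EC50 is the concentration giving a 50% reduction in replicon RNA.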

The nature of data set [3]: Inhibition of HCV1b NS5B polymerase. Further details: species or system Hepatitis C virus subtype 1b.

As for `O=C(O)c1c(-c2ccc[nH]c2=O)c2c3occc3c(F)cc2n1Cc1cc(F)ccc1F`, the Stability result in the data set with Liver microsome [1] and with Liver microsome [2] was “Stable” in each case. Moreover, the EC90 in the data set with Hepatitis C virus was determined as 90 nM. The compound also came in with an IC50 in data set [3] of 2 nM.
